Results reported in ChEMBL document CHEMBL4024796, “Phenylthiomethyl Ketone-Based Fragments Show Selective and Irreversible Inhibition of Enteroviral 3C Proteases” (J Med Chem, 2018).
pIC50, pKi: −log10 of the molar value. One block for each compound: values may come before it. Activity calls are given as the source filed them. No cut-off for these calls is given here.

Tests used:
[1] = target: Genome polyprotein (Coxsackievirus B3 (strain Nancy)) (UniProt P03313); assay: Inhibition of Coxsackievirus B3 C-terminal His6-tagged protease 3C expressed in Escherichia coli BL21(DE3) at 650 uM using N-Dabcyl-KTLEALFQGPPVYE-(Edans)-NH2 as substrate after 30 mins by fluorescence assay relative to control
Outline: (§1)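 Enzyme added from 40 μM and substrate from 20 μM working solutions, inhibitor in DMSO, DMSO alone as control. Fluorescence read at ex 355/em 538 nm over 30 min, triplicates. Apparent IC50 from a Hill-type fit of initial velocities; kobs for covalent reversible inhibition from progress-curve fits.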
Target sequence in this assay (P03313 whole entry): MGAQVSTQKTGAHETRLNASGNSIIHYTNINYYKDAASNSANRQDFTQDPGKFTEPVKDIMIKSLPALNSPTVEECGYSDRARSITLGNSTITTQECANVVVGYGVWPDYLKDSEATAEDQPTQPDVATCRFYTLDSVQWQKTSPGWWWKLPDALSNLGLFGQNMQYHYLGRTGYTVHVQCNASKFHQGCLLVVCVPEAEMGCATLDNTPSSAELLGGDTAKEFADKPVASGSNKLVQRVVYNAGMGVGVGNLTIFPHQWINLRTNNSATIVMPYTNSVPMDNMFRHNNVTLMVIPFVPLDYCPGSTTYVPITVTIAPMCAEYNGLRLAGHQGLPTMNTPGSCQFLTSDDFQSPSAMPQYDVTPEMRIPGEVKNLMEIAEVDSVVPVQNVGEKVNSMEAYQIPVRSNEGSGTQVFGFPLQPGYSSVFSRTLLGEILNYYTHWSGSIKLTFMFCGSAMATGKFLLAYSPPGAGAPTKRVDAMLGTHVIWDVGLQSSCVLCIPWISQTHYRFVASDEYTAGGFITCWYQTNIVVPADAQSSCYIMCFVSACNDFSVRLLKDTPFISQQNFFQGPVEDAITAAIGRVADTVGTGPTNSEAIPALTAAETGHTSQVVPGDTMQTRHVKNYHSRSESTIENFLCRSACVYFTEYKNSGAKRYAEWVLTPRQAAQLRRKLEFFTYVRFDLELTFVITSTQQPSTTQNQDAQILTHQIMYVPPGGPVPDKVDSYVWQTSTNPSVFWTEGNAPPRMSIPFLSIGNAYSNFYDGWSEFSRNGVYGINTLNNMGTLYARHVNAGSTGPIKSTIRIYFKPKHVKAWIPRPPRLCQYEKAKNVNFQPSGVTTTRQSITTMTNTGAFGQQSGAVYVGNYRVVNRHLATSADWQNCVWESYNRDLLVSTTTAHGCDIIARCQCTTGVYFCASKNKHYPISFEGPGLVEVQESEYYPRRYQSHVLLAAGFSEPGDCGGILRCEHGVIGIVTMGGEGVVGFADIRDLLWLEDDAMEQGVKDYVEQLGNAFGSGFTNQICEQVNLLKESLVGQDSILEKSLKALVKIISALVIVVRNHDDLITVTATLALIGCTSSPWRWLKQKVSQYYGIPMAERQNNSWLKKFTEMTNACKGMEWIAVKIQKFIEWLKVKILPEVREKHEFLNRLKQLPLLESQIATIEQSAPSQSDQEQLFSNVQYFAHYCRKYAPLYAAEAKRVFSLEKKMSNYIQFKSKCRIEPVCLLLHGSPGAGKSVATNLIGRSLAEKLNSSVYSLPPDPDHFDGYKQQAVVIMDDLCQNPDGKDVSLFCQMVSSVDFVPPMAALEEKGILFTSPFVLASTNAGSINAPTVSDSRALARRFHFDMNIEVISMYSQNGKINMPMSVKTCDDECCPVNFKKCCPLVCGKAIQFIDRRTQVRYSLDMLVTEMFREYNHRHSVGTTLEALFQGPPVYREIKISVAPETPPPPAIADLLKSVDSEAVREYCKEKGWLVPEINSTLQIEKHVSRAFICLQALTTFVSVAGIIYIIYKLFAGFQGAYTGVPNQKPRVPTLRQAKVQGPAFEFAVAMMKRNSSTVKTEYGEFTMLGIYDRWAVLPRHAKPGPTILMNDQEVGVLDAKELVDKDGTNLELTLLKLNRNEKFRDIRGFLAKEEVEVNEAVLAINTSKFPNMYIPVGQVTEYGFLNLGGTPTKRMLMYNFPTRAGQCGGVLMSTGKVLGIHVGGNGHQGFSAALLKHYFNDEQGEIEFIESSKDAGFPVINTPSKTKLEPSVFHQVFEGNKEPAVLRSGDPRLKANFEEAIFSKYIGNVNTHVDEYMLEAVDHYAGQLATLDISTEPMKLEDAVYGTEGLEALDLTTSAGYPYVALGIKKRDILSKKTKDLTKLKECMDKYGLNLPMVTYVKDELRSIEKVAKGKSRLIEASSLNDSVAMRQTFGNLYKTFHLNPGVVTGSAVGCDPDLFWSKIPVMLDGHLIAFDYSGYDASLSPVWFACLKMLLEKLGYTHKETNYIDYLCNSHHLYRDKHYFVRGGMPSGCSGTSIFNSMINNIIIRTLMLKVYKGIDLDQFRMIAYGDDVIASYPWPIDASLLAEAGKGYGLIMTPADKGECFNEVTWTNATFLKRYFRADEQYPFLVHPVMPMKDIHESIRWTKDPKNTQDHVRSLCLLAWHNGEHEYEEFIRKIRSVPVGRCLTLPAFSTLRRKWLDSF

[2] = target: Genome polyprotein (Coxsackievirus B3 (strain Nancy)) (UniProt P03313); assay: Inhibition of Coxsackievirus B3 C-terminal His6-tagged protease 3C expressed in Escherichia coli BL21(DE3) at 500 uM using N-Dabcyl-KTLEALFQGPPVYE-(Edans)-NH2 as substrate preincubated up to 60 mins followed by substrate addition by fluorescence assay; conditions: TDE = time-dependent effect
Outline: (§2)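 CVB3 3Cpro preincubated with inhibitor (or DMSO control) in 100 mM HEPES-NaOH pH 7.5, 1 mM EDTA, 0.01% Triton X, lid-covered, for 60, 40, 20 or 0 min. Substrate then added and reaction followed 60 min (ex 355/em 538 nm). Relative activity calculated per 5-min step versus control. Triplicates per incubation time.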
Target sequence in this assay (P03313 whole entry): as above

Genome polyprotein [3] = target: T1, Genome polyprotein (Coxsackievirus B3 (strain Nancy), UniProt P03313); assay: (§3) Inhibition of Coxsackievirus B3 C-terminal His6-tagged protease 3C expressed in Escherichia coli BL21(DE3) using N-Dabcyl-KTLEALFQGPPVYE-(Edans)-NH2 as substrate after 30 mins by fluorescence assay
T1 sequence (P03313 1541-1723 limits assumed): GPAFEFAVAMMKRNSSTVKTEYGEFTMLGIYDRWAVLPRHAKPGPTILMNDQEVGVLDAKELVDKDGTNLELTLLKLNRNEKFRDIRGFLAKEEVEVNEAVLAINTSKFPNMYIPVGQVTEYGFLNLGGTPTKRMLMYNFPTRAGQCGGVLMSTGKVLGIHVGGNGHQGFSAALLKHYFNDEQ
Outline: (§4)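 FRET cleavage assay in 100 mM HEPES-NaOH pH 7.5, 1 mM EDTA, 0.01% Triton X. Enzyme added from a 40 µM stock, substrate diluted to 20 µM before addition. Inhibitor in DMSO, DMSO alone as control. Fluorescence at 538 nm (ex 355 nm) over 30 min, triplicates. Apparent IC50 from nonlinear fit of vi/v0 = 1/(1+[I]/IC50)^h. Ki from koff/kon for covalent reversible binding.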

[4] = target: Genome polyprotein (Coxsackievirus B3 (strain Nancy)) (UniProt P03313); assay: as §3; outline: as §4
Target sequence in this assay (P03313 1541-1723 limits assumed): as above

enterovirus D68 [5] = assay: Binding affinity to Enetrovirus D68 C-terminal His6-tagged protease 3C at Cys147 residue expressed in Escherichia coli BL21(DE3) assessed as adduct formation after 30 mins by fluorescence assay
[6] = target: Genome polyprotein (Coxsackievirus B3 (strain Nancy)) (UniProt P03313); assay: Irreversible inhibition of Coxsackievirus B3 C-terminal His6-tagged protease 3C expressed in Escherichia coli BL21(DE3) assessed as ratio of Kinact to Ki using N-Dabcyl-KTLEALFQGPPVYE-(Edans)-NH2 as substrate after 30 mins by fluorescence assay
Outline: (§5)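 Same FRET assay (HEPES-NaOH 100 mM, EDTA 1 mM, Triton X 0.01%, pH 7.5; ex 355/em 538 nm; triplicates). kobs for irreversible inhibition obtained by fitting progress curves to [P]=vi/kobs(1−e^(−kobs·t)). kinact/KI taken from the slope of the linear portion of kobs versus inhibitor concentration.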
Target sequence in this assay (P03313 whole entry): as the sequence (P03313 whole entry) above

[7] = Glutathione reactivity assessed as GSH-adduct formation after 2 to 24 hrs by LC-MS/MS analysis
Outline: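 Inhibitor in DMSO at 2.5 mM, mixed with equimolar glutathione in assay buffer (100 mM HEPES-NaOH, 1 mM EDTA, 0.01% Triton X, pH 7.5). Held at room temperature for 2 h and 24 h, with an aliquot taken by LC/MS after each period. Controls for each inhibitor omitted glutathione.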

[8] = target: Genome polyprotein (Coxsackievirus B3 (strain Nancy)) (UniProt P03313); assay: Inhibition of Coxsackievirus B3 C-terminal His6-tagged protease 3C expressed in Escherichia coli BL21(DE3) using N-Dabcyl-KTLEALFQGPPVYE-(Edans)-NH2 as substrate preincubated up to 60 mins followed by substrate addition by fluorescence assay; conditions: TDE = time-dependent effect
Outline: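 Enzyme and inhibitor (or DMSO) preincubated in assay buffer (HEPES-NaOH pH 7.5, EDTA, Triton X) for 60, 40, 20 or 0 min under a lid. Reaction started by FRET substrate addition and followed 60 min by fluorescence (ex 355/em 538 nm). Triplicates per incubation time. Relative activity calculated for every 5-min step of the reaction.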
Target sequence in this assay (P03313 whole entry): as above

enterovirus D68 [9] = assay: Binding affinity to Enetrovirus D68 C-terminal His6-tagged protease 3C at Cys60 residue expressed in Escherichia coli BL21(DE3) assessed as adduct formation after 30 mins by fluorescence assay
enterovirus D68 [10] = assay: Irreversible inhibition of Enetrovirus D68 C-terminal His6-tagged protease 3C expressed in Escherichia coli BL21(DE3) assessed as ratio of Kinact to Ki using N-Dabcyl-KTLEALFQGPPVYE-(Edans)-NH2 as substrate after 30 mins by fluorescence assay; outline: as §5
[11] = Solubility of the compound; assay type: physicochemical
Genome polyprotein [12] = target: T1, Genome polyprotein; assay: Reversible inhibition of Coxsackievirus B3 C-terminal His6-tagged protease 3C expressed in Escherichia coli BL21(DE3) using N-Dabcyl-KTLEALFQGPPVYE-(Edans)-NH2 as substrate after 30 mins by fluorescence assay; outline: as §4
[13] = Reversible inhibition of Enetrovirus D68 C-terminal His6-tagged protease 3C expressed in Escherichia coli BL21(DE3) using N-Dabcyl-KTLEALFQGPPVYE-(Edans)-NH2 as substrate after 30 mins by fluorescence assay; set-up: species or system enterovirus D68; outline: as §1
[14] = Drug level in HEPES-NaOH buffer treated with 7,7-dimethyl-2,5-dioxo-5,6,7,8-tetrahydro-2H-chromene-3-carboxamide overnight by LC-MS analysis
[15] = target: Genome polyprotein (Coxsackievirus B3 (strain Nancy)) (UniProt P03313); assay: Inhibition of Coxsackievirus B3 C-terminal His6-tagged protease 3C expressed in Escherichia coli BL21(DE3) at 100 uM using N-Dabcyl-KTLEALFQGPPVYE-(Edans)-NH2 as substrate preincubated up to 60 mins followed by substrate addition by fluorescence assay; conditions: TDE = time-dependent effect; outline: as §2
Target sequence in this assay (P03313 whole entry): as above

[16] = target: Genome polyprotein (Coxsackievirus B3 (strain Nancy)) (UniProt P03313); assay: Irreversible inhibition of Coxsackievirus B3 C-terminal His6-tagged protease 3C expressed in Escherichia coli BL21(DE3) assessed as protein-compound adduct formation after 60 mins by LC-MS analysis
Target sequence in this assay (P03313 whole entry): as above

[17] = target: Genome polyprotein (Coxsackievirus B3 (strain Nancy)) (UniProt P03313); assay: Irreversible inhibition of Coxsackievirus B3 C-terminal His6-tagged protease 3C expressed in Escherichia coli BL21(DE3) after 60 mins by LC-MS analysis
[18] = target: Genome polyprotein (Coxsackievirus B3 (strain Nancy)) (UniProt P03313); assay: Irreversible inhibition of Coxsackievirus B3 C-terminal His6-tagged protease 3C expressed in Escherichia coli BL21(DE3) assessed as thioether adduct formation after 60 mins by MALDi-TOF spectral analysis

Activity (enterovirus D68 [5]): Active | Ratio [6]: 1710 M⁻¹ s⁻¹ | inhibition [8]: Tde | Activity (enterovirus D68 [9]): Active | Ratio (enterovirus D68 [10]): 1210 M⁻¹ s⁻¹
Compound: NC(=O)c1cc(C(=O)CBr)cn1C/C=C/c1ccccc1
Drug metabolism [7]: Metabolite detected

inhibition [1]: < 20%
Compound: Cn1cc(C(=O)Cn2cccc(C(F)(F)F)c2=O)cc1C(N)=O

solubility [11]: Insoluble
Compound: NC(=O)n1cc(C(=O)c2cc(O)ccc2Cl)cn1

inhibition [1]: < 20%
Compound: Cn1cc(C(=O)CSc2nnnn2C)cc1C(N)=O

inhibition [1]: inactive
Compound: Cc1ccc2[nH]c(C)c(C(=O)CSc3ccccc3)c2c1

inhibition [1]: inactive
Compound: O=C(CSc1ccccc1)c1ccccc1

Activity (enterovirus D68 [5]): Active | Ratio [6]: 54.4 M⁻¹ s⁻¹ | inhibition [8]: Tde | Ratio (enterovirus D68 [10]): 160 M⁻¹ s⁻¹
Compound: NC(=O)c1cc(C(=O)CSc2ccccc2)cn1C/C=C/c1ccccc1
Drug metabolism [7]: Metabolite detected

Continued, compound first:

Compound: CC1(C)CC(=O)c2cc(C(N)=O)c(=O)oc2C1
inhibition [1]: > 30% | inhibition [2]: Tde | pIC50 (Genome polyprotein [3]): 3.45 | pKi (Genome polyprotein [3]): 3.41 | inhibition [4]: Dose-dependent effect

Compound: CC(=O)c1c(C)[nH]c(C(N)=O)c1C
inhibition [1]: < 20%

Compound: CC(=O)c1cc(C(N)=O)n(C/C=C/c2ccccc2)c1
pKi (Genome polyprotein [12]): 3.71 | pKi [13]: 3.37 | inhibition [8]: Tde

Compound: NC(=O)c1cc(C(=O)C(Sc2ccccc2)Sc2ccccc2)cn1C/C=C/c1ccccc1
pKi (Genome polyprotein [12]): 3.57 | inhibition [8]: Tde

Compound: CC1(C)CC(=O)c2cc(C(=O)O)c(=O)oc2C1
Drug metabolism [14]: Metabolite detected

Compound: Cn1cc(C(=O)CSc2ccccc2)cc1C(N)=O
inhibition [1]: Active | Activity (enterovirus D68 [5]): Active | inhibition [15]: Tde | Ratio [6]: 16.8 M⁻¹ s⁻¹ | inhibition [16]: Active | inhibition [17]: Active | inhibition [18]: Active | inhibition [4]: Dose-dependent effect | Ratio (enterovirus D68 [10]): 21.3 M⁻¹ s⁻¹
